This is a sample that favours compounds with a hit; in the whole collection about 1.9% have one here.
Hsp70 act: transcriptional activators of Hsp70. HeLa Hsp70 promoter luciferase reporter, luminescence; scaled: vehicle 0, proteasome-inhibitor control 100%. activation, % at 10 µM. 0.04% of 200,000 active;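 active = activation above the mean across all tested compounds plus 3 SD, cutoff set per campaign, cut at about 5.5% in these data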
Rad51 HR inh: blocks human Rad51 in homologous recombination; hRad51 DNA strand exchange, fluorescence dequenching; 0.085% of 200,000 active; Q06609; inhibition, % at 10 µM;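 active = inhibition above 40% at the single screening dose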
Target sequence (Q06609 whole entry, looked up): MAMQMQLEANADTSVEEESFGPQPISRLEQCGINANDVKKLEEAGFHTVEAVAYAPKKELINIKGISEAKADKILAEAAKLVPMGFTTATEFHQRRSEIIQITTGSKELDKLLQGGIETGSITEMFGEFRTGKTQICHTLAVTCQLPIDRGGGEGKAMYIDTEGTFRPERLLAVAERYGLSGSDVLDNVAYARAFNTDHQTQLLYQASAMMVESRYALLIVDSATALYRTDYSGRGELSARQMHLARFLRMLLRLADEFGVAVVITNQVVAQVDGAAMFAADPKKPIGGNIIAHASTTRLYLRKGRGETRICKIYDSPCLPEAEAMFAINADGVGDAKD
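Test system: preformed human Rad51 ssDNA filaments. Compound dosing: single dose, 10 µM final compound. Incubation: filaments 15 min 37 °C, then compound 30 min. Technique: FRET fluorescence dequenching, excitation 485 nm, emission 520 nm. Read-out basis: percent inhibition from fluorescence, normalised to plate control and blank means. Benchmarks: plate controls and plate blanks.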
H9c2 TAG inh: reduces triacylglycerol accumulation in H9c2 cells | AID 651582 | 0.66% of 230,000 active | Nile Red lipid (TAG) fluorescence; cells loaded with 200 µM oleic acid | inhibition, % at 12.5 µM;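 active = pattern-corrected inhibition of lipid staining of at least 50% with the nuclear-stain viability signal not falling by more than 50%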
HIF activator: HIF pathway transcriptional activation; U2OS HRE-luciferase reporter, luminescence; normalized: DMSO 0%, desferrioxamine 100%; activation, % at 7.5 µM (by protocol); 0.32% of 300,000 active; AID 1910;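 active = mean activation of at least 10% of the iron chelator positive control signal, with at least half of replicates also reaching 10%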
GAA850 FXN act: frataxin GAA850 promoter activation | HEK293 lucGAA850 FXN promoter luciferase reporter, 24 h; percent of 10 µM SAHA response | activation, % at 6 µM | 0.56% of 360,000 active | AID 540364;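 active = activation above the average of all compounds screened plus 3 SD, cutoff fixed separately per campaign, cut at about 7.5% in these data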
ABHD5-PLIN5 inh: blocks binding of human ABHD5 to perilipin-5; 0.78% of 360,000 active; Split G. princeps luciferase complementation, luminescence, 4 h; AID 602281; inhibition, % at 4 µM; Q00G26+Q8WTS1;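 active = inhibition above the mean inhibition across every tested compound plus 3 SD, cut at about 22% in these data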
GAA30 counter: GAA30 FXN promoter activation counter-screen; shares compounds with GAA850 FXN act; HEK293 lucGAA30 FXN promoter luciferase, 24 h; DMSO = 0%, 5 µM ipriflavone = 100%; activation, % at 6 µM; 66% of 1,900 active;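 active = mean activation above the mean of solvent-only control wells plus 3 SD, cut at about 22% in these data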;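 also: counterscreen of GAA850 promoter hits where activity marks nonselective or luminescence artifacts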
GAA850 confirm: confirmation of GAA850 frataxin (FXN) promoter activators | activation, % at 6 µM | HEK293 lucGAA850 FXN promoter luciferase reporter, 24 h; 100% = activation by SAHA | shares compounds with GAA850 FXN act | AID 588351 | 86% of 1,900 active;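 active = mean activation above a set limit taken from the primary screen, cut at about 8% in these data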
Hits are given with their value; - = inactive; . = not tested or not shown.

SMILES | Hsp70 act | Rad51 HR inh | H9c2 TAG inh | HIF activator | GAA850 FXN act | ABHD5-PLIN5 inh | GAA30 counter | GAA850 confirm
OC(COCc1ccco1)CN1CCN(C(c2ccccc2)c2ccccc2)CC1 (stereo unspecified) | - | - | . | - | - | - | . | .
O=C(NCCN1CCOCC1)c1cc(-c2ccccc2)on1 | - | - | . | - | 17 | - | 99 | 42
C=CC(=O)Oc1ccc(N2Cc3ccccc3C2=O)cc1 | . | . | - | - | 8.0 | - | 32 | -
CCOC(=O)c1c(NC(=O)/C=C\C(=O)O)sc(C)c1-c1ccccc1 | - | - | - | - | - | - | . | .
COc1ccc(S(=O)(=O)N2CCOCC2)cc1NC(=O)CN1C(=O)NC(C)(C2CC2)C1=O (stereo unspecified) | . | . | - | . | - | - | . | .
O=C(CSc1nc2ncccc2[nH]1)Nc1c(F)cc(F)cc1Br | . | . | . | . | - | - | . | .
CCN(CC)C1CCN(C(=O)c2ccc3nc(Cc4ccc(OC)cc4)oc3c2)C1 (stereo unspecified) | . | . | . | - | - | - | . | .
Cc1ccc(S(=O)(=O)Nc2ccc(C(=O)NCCCn3ccnc3)cc2)cc1[N+](=O)[O-] | . | . | - | . | - | - | . | .
Cc1cc(Br)c2c(c1)/C(=C/C(=O)c1cccs1)C(=O)N2 | - | - | - | - | 9.7 | - | - | 22.3
O=C(Nc1ccc(Cl)cc1)c1ccc2c(=O)n3c(nc2c1)CCCCC3 | . | . | - | - | 18.0 | - | 62.8 | 24.8
CC(Nc1cc(N2CCOCC2)ccc1[N+](=O)[O-])c1ccccc1 (stereo unspecified) | - | - | - | - | 8.8 | - | 34 | 15
COc1ccc(OC)c(NC(=O)COC(=O)[C@H](Cc2ccccc2)NC(=O)c2ccco2)c1 | . | . | - | . | - | - | . | .
COc1cc(NC(=O)C2CC(c3ccccc3Cl)=NO2)cc(OC)c1OC (stereo unspecified) | . | . | . | - | - | - | . | .
CCN(C[C@H]1N[C@@](CC)(C(=O)OC)[C@H]2C(=O)N(Cc3ccccc3)C(=O)[C@@H]12)S(=O)(=O)c1ccc(OC)cc1 | . | . | - | . | 11 | - | - | 9.0
Cc1cc2nc(N)sc2cc1C | - | - | - | - | 8.4 | - | 109 | 27
CSc1ccc(/C=C/C(=O)OCC(=O)NC2CCCCCC2)cc1 | . | . | - | . | - | - | . | .
CSc1ccccc1C(=O)NCc1ccc(C)cc1 | - | - | - | - | - | - | . | .
CCc1ccc(O)c(-c2cc(C(=O)Nc3cccnc3)[nH]n2)c1 | . | - | - | - | 7.8 | - | 97 | 31
CCOC1OC2C(CO)OC(n3cnc4c(N)ncnc43)C2O1 (stereo unspecified) | - | - | - | - | 11 | - | 28 | 9.2
Cc1nc2ccc(-c3nc4ccccc4[nH]3)cc2[nH]1 | - | - | - | - | 7.8 | - | 129 | 38
O=C(CN1C(=O)NC2(CCCC2)C1=O)Nc1nc2c(F)cc(F)cc2s1 | . | . | - | - | - | - | . | .
COc1cc(OC)c2ccc(=O)oc2c1C(CCN1CCCC(C)C1)c1ccc2c(c1)OCO2 (stereo unspecified) | . | - | - | - | - | - | . | .
Cc1ccc(-c2nc3ccccc3[nH]2)cn1 | . | . | - | - | - | - | . | .
Clc1ccccc1CSc1ncn(-c2ccccc2)n1 | - | - | - | - | 8.4 | - | 104 | 35
CCOC(=O)c1ccc(NC(=O)c2ccccc2)cc1 | - | - | . | - | 8.0 | - | 79 | 33
SMILES | Hsp70 act | Rad51 HR inh | H9c2 TAG inh | HIF activator | GAA850 FXN act | ABHD5-PLIN5 inh | GAA30 counter | GAA850 confirm
CCOc1ccc(C(=O)Nc2ccc(NC(=O)c3ccco3)c(Cl)c2)cc1Br | - | - | . | - | 12 | - | - | 8.4
Cc1cc(C)nc(SCC(=O)N/N=C\C(Br)=C\c2ccccc2)n1 | - | - | - | - | - | - | . | .
CO/N=C(\c1nonc1N)N1CCN(c2ccc(Cl)cc2[N+](=O)[O-])CC1 | - | . | - | - | - | - | . | .
O=Nc1c(-c2ccccc2)n(O)[n+]([O-])c1-c1ccccc1 | . | . | - | . | 8.9 | - | 75 | 36
COc1cccc(OCCNc2cc(N3CCOCC3)ccc2[N+](=O)[O-])c1 | - | - | . | - | 10 | - | 67 | 31
COc1ccc(CNC(=O)C2CCN(S(=O)(=O)c3ccc4c(c3)NC(=O)C(C)S4)CC2)cc1 (stereo unspecified) | . | . | . | - | - | - | . | .
COc1cc2c(C(=O)N3CCN(C)CC3)c(C)n(-c3ccccc3)c2cc1Br | - | - | . | - | - | - | . | .
COc1cccc(C(=O)NCCC(=O)NCc2cc(=O)n(C)c(=O)n2C)c1 | . | . | . | - | - | - | . | .
Cc1c(C(=O)NC(C)c2ccccn2)oc2c(Cl)cccc12 (stereo unspecified) | . | . | - | . | - | - | . | .
Cc1ccc(CN2CCN(C(=O)/C=C/[C@H]3O[C@@H](n4cc(C)c(=O)[nH]c4=O)C[C@@H]3O)CC2)cc1 | . | . | . | . | . | - | . | .
COc1ccc(N(CC(=O)Nc2cc(Cl)ccc2OC)C2=NC3CS(=O)(=O)CC3S2)cc1 (stereo unspecified) | . | . | - | - | - | - | . | .
CCN(C[C@H]1N[C@@](C)(C(=O)OC)[C@H]2C(=O)N(Cc3ccccc3)C(=O)[C@@H]12)C(=O)Nc1ccc(OC)cc1 | . | . | - | . | 9.4 | - | 27.1 | 9.3
COc1ccc2c(c1)C1NC(=S)NC(C)(O2)C1C(=O)Nc1ccc(Cl)cc1 (stereo unspecified) | - | . | . | - | - | - | . | .
Cc1ccnc(SCc2nc3ccccc3s2)n1 | - | - | . | - | 8.3 | - | 104 | 31
Cn1nnnc1Sc1ncnc2scc(-c3ccc(F)cc3)c12 | - | . | - | - | - | - | . | .
COc1ccc(C(CC(=O)c2ccc(C)cc2)C(C#N)C#N)cc1OC (stereo unspecified) | - | - | . | - | 8.0 | - | 39.3 | 37.8
Cc1ccc(C(=O)NCC(=O)N2CCN(c3ccccc3O)CC2)s1 | . | . | - | . | - | - | . | .
c1ccc2c(-c3nc4ccccc4[nH]3)cccc2c1 | . | . | - | . | - | - | . | .
Cc1ccc(NCC(=O)N/N=C\C(Br)=C\c2ccccc2)cc1 | - | - | . | - | 13.3 | - | - | 10.7
CN(C(=O)c1cccc(NC(=O)Cc2cccc(NC(=O)C3CCN(C(=O)CCc4ccccc4)CC3)c2)c1)C1CC1 | . | . | - | . | - | - | . | .
O=[N+]([O-])c1ccccc1Nc1nc(-c2cccnc2)cs1 | . | . | . | - | 9.1 | - | 87 | 26
C=CCn1c(SC(C)C(=O)NCCC2=CCCCC2)nc2ccccc2c1=O (stereo unspecified) | - | - | - | - | 10 | - | - | 9.5
CCCn1nc2cc(C(=O)NCc3ccc(OC)cc3)ccc2c1OCC | - | - | - | - | - | - | . | .

Bioassay records: PubChem BioAssay, several laboratories
